Columns and labels:
3T3-L1 [1] = test: In vitro glucose transport activity in 3T3-LI adipocytes at 30 uM concentration.; type: functional, Mus musculus
Outline: (§1)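 Differentiated 3T3-L1 adipocytes, no added insulin, treated in triplicate for 18 h with compound at 3, 10 or 30 µM. Glucose transport expressed as % (relative to untreated); values are means of triplicate runs, significance by one-tailed independent Student's t-test.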

3T3-L1 [2] = test: In vitro glucose transport activity in 3T3-LI adipocytes at 10 uM concentration.; type: functional, Mus musculus; outline: as §1
3T3-L1 [3] = test: In vitro glucose transport activity in 3T3-LI adipocytes at 3 uM concentration.; type: functional, Mus musculus; outline: as §1
Mus musculus [4] = test: Change in plasma glucose levels measured in genetically altered obese diabetic mice(db/db) at 100 mg/kg at 24 hr postdose; type: functional
Mus musculus [5] = test: Mean body weight measured in genetically altered obese diabetic mice(db/db) at 100 mg/kg at 0 hr postdose; type: functional
Outline: (§2)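 Obese diabetic C57BL/KS-db/db mice, single dose at t = 0, n = 8 per group (n = 5 for parent compound). Body weight recorded per mouse at 0 and 24 h; food intake reported as g/mouse/day. Vehicle used as negative control, metformin as positive control.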

Mus musculus [6] = test: Mean body weight measured in genetically altered obese diabetic mice(db/db) at 100 mg/kg at 24 hr postdose; type: functional; outline: as §2
Mus musculus [7] = test: Food intake measured in genetically altered obese diabetic mice(db/db) at 100 mg/kg dose; type: functional; outline: as §2
Mus musculus [8] = test: Change in plasma glucose levels measured in genetically altered obese diabetic mice(db/db) at 100 mg/kg at 3 hr postdose; type: functional
Mus musculus [9] = test: Food intake measured in genetically altered obese diabetic mice(db/db) at 30 mg/kg dose; type: functional; outline: as §2
Mus musculus [10] = test: Food intake measured in genetically altered obese diabetic mice(db/db) at 100 mg/kg dose; 2 animals died; type: functional
Mus musculus [11] = test: Mean body weight measured in genetically altered obese diabetic mice(db/db) at 30 mg/kg at 0 hr postdose; type: functional; outline: as §2
Mus musculus [12] = test: Change in plasma glucose levels measured in genetically altered obese diabetic mice(db/db) at 30 mg/kg at 24 hr postdose; type: functional
Mus musculus [13] = test: Mean body weight measured in genetically altered obese diabetic mice(db/db) at 30 mg/kg at 24 hr postdose; type: functional; outline: as §2
Mus musculus [14] = test: Change in plasma glucose levels measured in genetically altered obese diabetic mice(db/db) at 30 mg/kg at 3 hr postdose; type: functional
Mus musculus [15] = test: Mean body weight measured in genetically altered obese diabetic mice(db/db) at 30 mg/kg at 0 h postdose; type: functional; outline: as §2
Mus musculus [16] = test: Mean body weight measured in genetically altered obese diabetic mice(db/db) at 30 mg/kg at 24 h postdose; type: functional; outline: as §2
Mus musculus [17] = test: Food intake measured in genetically altered obese diabetic mice(db/db) at 100 mg/kg dose; 6 animals died; type: functional

Structure (SMILES) | Glucose transport (3T3-L1 [1]) | Glucose transport (3T3-L1 [2]) | Glucose transport (3T3-L1 [3]) | Change (Mus musculus [4]) | Mean body weight (Mus musculus [5]) | Mean body weight (Mus musculus [6]) | Food intake (Mus musculus [7]) | Change (Mus musculus [8]) | other results
C[n+]1c2ccccc2c(Sc2ccc(Cl)cc2)c2oc3ccccc3c21.O=S(=O)([O-])C(F)(F)F | 141% | 142% | 118% |  |  |  |  |  | 
C[n+]1c2ccc(F)cc2c(Oc2ccccc2)c2[nH]c3ccccc3c21.[Cl-] | 0.39% | 207% | 140% | -7.5% | 46.6 g mouse-1 | 45.2 g mouse-1 | 1.6 g mouse-1 day-1 | -11.8% | 
Fc1ccc(C[n+]2c3ccccc3cc3[nH]c4ccccc4c32)cc1.[Cl-] | 323% | 248% | 168% | -9.7% | 40.2 g mouse-1 | 39 g mouse-1 | 3.1 g mouse-1 day-1 | -36.3% | 
C[n+]1c2ccc(F)cc2c(-c2ccccc2)c2[nH]c3ccccc3c21.[Cl-] | 116% | 215% | 281% | -4.9% | 40.5 g mouse-1 | 40.4 g mouse-1 | 5.1 g mouse-1 day-1 | -11.2% | 
CC[n+]1c2ccccc2cc2[nH]c3ccccc3c21.[Cl-] | 404% | 228% | 197% | -26.5% | 44.6 g mouse-1 | 43.3 g mouse-1 |  | -23.2% | Food intake (Mus musculus [9]): 5.1 g mouse-1 day-1; Food intake (Mus musculus [10]): 1 g mouse-1 day-1; Mean body weight (Mus musculus [11]): 41.7 g mouse-1; Change (Mus musculus [12]): -4.1%; Mean body weight (Mus musculus [13]): 41.2 g mouse-1; Change (Mus musculus [14]): -7.7%
COc1cccc2cc3[nH]c4ccccc4c3[n+](C)c12.[Cl-] | 543% | 486% | 237% | -58.3% | 38.4 g mouse-1 | 37.1 g mouse-1 | 2 g mouse-1 day-1 | -8.3% | 
CCCC[n+]1c2ccccc2cc2[nH]c3ccccc3c21.[Cl-] | 490% | 868% | 561% | -2.2% | 45.8 g mouse-1 | 45.8 g mouse-1 |  | -33.8% | Mean body weight (Mus musculus [15]): 38.7 g mouse-1; Mean body weight (Mus musculus [16]): 38.6 g mouse-1; Food intake (Mus musculus [9]): 6 g mouse-1 day-1; Change (Mus musculus [12]): -22%; Food intake (Mus musculus [17]): 2.6 g mouse-1 day-1; Change (Mus musculus [14]): 4%
C[n+]1c2ccccc2c(Cl)c2[nH]c3cc(F)ccc3c21.[Cl-] | 6% | 159% | 107% |  |  |  |  |  | 
COC(=O)c1c2ccccc2[n+](C)c2c3ccccc3n(C)c12.[I-] | 260% | 207% | 155% |  |  |  |  |  | 
C[n+]1c2ccccc2c(I)c2[nH]c3c(F)cccc3c21.[Cl-] | 0.1% | 255% | 129% | -32.9% | 43.4 g mouse-1 | 41.4 g mouse-1 | 0.7 g mouse-1 day-1 | 19.9% | 
C[n+]1c2ccccc2c(Cl)c2[nH]c3ccc(-c4ccccc4)cc3c21.[Cl-] | 16% | 190% | 122% |  |  |  |  |  | 
C[n+]1c2ccc(F)cc2cc2[nH]c3ccccc3c21.[Cl-] | 443% | 360% | 253% | -34.5% | 43.8 g mouse-1 | 41.9 g mouse-1 | 0.5 g mouse-1 day-1 | -42.5% | 
COC(=O)c1c2ccccc2[n+](C)c2c1[nH]c1ccccc12.[I-] | 371% | 159% | 63% |  |  |  |  |  | 
C[n+]1c2ccc(F)cc2c(Nc2ccccc2)c2[nH]c3ccccc3c21.[Cl-] | 0.9% | 208% | 325% | -10.7% | 44.8 g mouse-1 | 44.2 g mouse-1 | 3.2 g mouse-1 day-1 | -10.5% | 
C[n+]1c2ccccc2c(Cl)c2[nH]c3ccccc3c21.[Cl-] | 0.33% | 101% | 107% |  |  |  |  |  | 
C[n+]1c2c(c(Sc3ccc(Cl)cc3)c3ccccc31)Cc1ccccc1-2.O=S(=O)([O-])C(F)(F)F | 122% | 110% | 108% |  |  |  |  |  | 
C[n+]1c2ccccc2c(Cl)c2[nH]c3cccc(F)c3c21.[Cl-] | 6.4% | 457% | 143% |  |  |  |  |  | 
[Cl-].c1ccc(C[n+]2c3ccccc3cc3[nH]c4ccccc4c32)cc1 | 161% | 781% | 611% | -20% | 39.3 g mouse-1 | 38.9 g mouse-1 | 5.1 g mouse-1 day-1 | -15% | 
C[n+]1c2ccccc2cc2[nH]c3ccccc3c21.[I-] [CRYPTOLEPTINE IODIDE] | 287% | 163% | 134% |  |  |  |  |  | 
C[n+]1c2ccccc2c(I)c2[nH]c3ccc(F)cc3c21.[Cl-] | 0.92% | 117% | 115% | -13.2% | 42.2 g mouse-1 | 41.8 g mouse-1 | 2.7 g mouse-1 day-1 | -33.1% | 
C[n+]1c2ccc(F)cc2c(Sc2ccc(Cl)cc2)c2[nH]c3ccccc3c21.[Cl-] | 13% | 154% | 128% |  |  |  |  |  | 
C[n+]1c2ccccc2cc2[nH]c3cc(Cl)c(Br)cc3c21.[Cl-] | 0.1% | 127% | 104% | -18.9% | 45.5 g mouse-1 | 44.6 g mouse-1 | 2.8 g mouse-1 day-1 | -33% | 
C[n+]1c2cccc(Cl)c2c(Cl)c2[nH]c3ccccc3c21.[Cl-] | 352% | 282% | 120% |  |  |  |  |  | 
C[n+]1c2ccc(Cl)cc2c(Cl)c2[nH]c3ccccc3c21.[Cl-] | 215% | 138% | 108% |  |  |  |  |  | 
C[n+]1c2ccccc2c(Cl)c2sc3ccccc3c21.O=S(=O)([O-])C(F)(F)F | 110% | 100% | 96% |  |  |  |  |  | 
C[n+]1c2c(c(Cl)c3ccccc31)Cc1ccccc1-2.O=S(=O)([O-])C(F)(F)F | 297% | 119% | 125% |  |  |  |  |  | 
C[n+]1c2ccccc2c(Cl)c2oc3ccccc3c21.O=S(=O)([O-])C(F)(F)F | 107% | 114% | 119% | -20.8% | 40.6 g mouse-1 | 41.1 g mouse-1 | 4.9 g mouse-1 day-1 | -17.9% | 
C[n+]1c2ccccc2cc2[n-]c3ccccc3c21.Cl [CRYPTOLEPINE HYDROCHLORIDE] | 359% | 305% | 148% | -43.1% | 41 g mouse-1 | 39.8 g mouse-1 | 0.9 g mouse-1 day-1 | -16.4% | 
C[n+]1c2ccc(F)cc2c(Cl)c2[nH]c3ccccc3c21.[Cl-] | 3.3% | 224% | 142% |  |  |  |  |  | 

— ChEMBL document CHEMBL1131580, “Antihyperglycemic activities of cryptolepine analogues: an ethnobotanical lead structure isolated from Cryptolepis sanguinolenta” (1998)
